Active and inactive are the calls of the source. The rule behind the calls is not given here.
Legend:
[1] = system: MCF7; assay: Growth inhibition against human MCF7 cells expressing Cdc25A-C assessed as cell viability at 400 uM after 72 hrs by MTS assay; assay type: functional, cell-based
Method in brief: (§1)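 MCF-7 breast, PC-3 prostate and K562 leukaemia cells treated 72 h with inhibitor or DMSO vehicle control, then cell viability measured. Values are mean ± SD of three experiments; significance by Student's t test, p ≤ 0.05.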

[2] = target: T1, M-phase inducer phosphatase 3 (Homo sapiens) (UniProt P30307); assay: Inhibition of recombinant phosphatase activity of Cdc25C catalytic domain expressed in Escherichia coli BL21(DE3) using OMFP as substrate at 100 uM after 15 mins by fluorimetric assay
T1 sequence (whole entry): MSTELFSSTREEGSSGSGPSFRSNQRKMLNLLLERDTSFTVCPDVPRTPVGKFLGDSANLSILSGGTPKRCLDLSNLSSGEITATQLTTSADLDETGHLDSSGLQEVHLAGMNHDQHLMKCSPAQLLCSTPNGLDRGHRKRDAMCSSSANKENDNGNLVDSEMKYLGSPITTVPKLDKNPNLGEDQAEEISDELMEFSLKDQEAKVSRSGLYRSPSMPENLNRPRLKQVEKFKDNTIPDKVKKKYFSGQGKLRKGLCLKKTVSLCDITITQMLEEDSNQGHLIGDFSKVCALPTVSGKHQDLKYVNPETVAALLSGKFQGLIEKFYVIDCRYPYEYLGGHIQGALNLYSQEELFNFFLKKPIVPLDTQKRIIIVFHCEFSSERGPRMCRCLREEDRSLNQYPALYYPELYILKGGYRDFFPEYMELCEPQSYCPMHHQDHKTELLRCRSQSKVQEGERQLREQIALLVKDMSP

[3] = target: T2, M-phase inducer phosphatase 1 (Homo sapiens) (UniProt P30304); assay: Inhibition of recombinant phosphatase activity of Cdc25A catalytic domain expressed in Escherichia coli BL21(DE3) using OMFP as substrate at 100 uM after 15 mins by fluorimetric assay
T2 sequence (whole entry): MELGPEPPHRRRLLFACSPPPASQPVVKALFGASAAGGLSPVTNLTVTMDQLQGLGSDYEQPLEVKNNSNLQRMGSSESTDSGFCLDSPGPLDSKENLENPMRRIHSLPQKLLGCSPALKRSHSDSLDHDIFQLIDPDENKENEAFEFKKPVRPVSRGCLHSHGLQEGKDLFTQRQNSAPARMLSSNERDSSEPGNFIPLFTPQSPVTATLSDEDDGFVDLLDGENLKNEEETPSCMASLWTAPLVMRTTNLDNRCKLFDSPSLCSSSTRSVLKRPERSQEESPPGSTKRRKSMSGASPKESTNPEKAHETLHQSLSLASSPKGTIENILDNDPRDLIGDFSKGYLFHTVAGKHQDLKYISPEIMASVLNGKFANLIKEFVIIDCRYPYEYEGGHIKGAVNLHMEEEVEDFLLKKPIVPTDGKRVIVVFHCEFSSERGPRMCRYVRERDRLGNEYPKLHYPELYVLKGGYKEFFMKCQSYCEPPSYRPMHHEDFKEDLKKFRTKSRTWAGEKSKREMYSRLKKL

[4] = system: PC-3; assay: Growth inhibition against human PC3 cells expressing Cdc25A-C assessed as cell viability at 400 uM after 72 hrs by MTS assay; assay type: functional, cell-based; method in brief: as §1
[5] = system: MCF7; assay: Cell cycle arrest in human MCF7 cells assessed as accumulation at G2/M phase at 400 uM after 48 hrs by propidium iodide staining-based flow cytometry (reference value: 21 +/- 0.04%); assay type: functional
[6] = system: MCF7; assay: Cell cycle arrest in human MCF7 cells assessed as accumulation at S phase at 400 uM after 48 hrs by propidium iodide staining-based flow cytometry (reference value: 14.5 +/- 0.01%); assay type: functional
[7] = target: T3, M-phase inducer phosphatase 2 (Homo sapiens) (UniProt P30305); assay: (§2) Inhibition of recombinant phosphatase activity of Cdc25B catalytic domain expressed in Escherichia coli BL21(DE3) using OMFP as substrate by spectrofluorimetric analysis
T3 sequence (whole entry): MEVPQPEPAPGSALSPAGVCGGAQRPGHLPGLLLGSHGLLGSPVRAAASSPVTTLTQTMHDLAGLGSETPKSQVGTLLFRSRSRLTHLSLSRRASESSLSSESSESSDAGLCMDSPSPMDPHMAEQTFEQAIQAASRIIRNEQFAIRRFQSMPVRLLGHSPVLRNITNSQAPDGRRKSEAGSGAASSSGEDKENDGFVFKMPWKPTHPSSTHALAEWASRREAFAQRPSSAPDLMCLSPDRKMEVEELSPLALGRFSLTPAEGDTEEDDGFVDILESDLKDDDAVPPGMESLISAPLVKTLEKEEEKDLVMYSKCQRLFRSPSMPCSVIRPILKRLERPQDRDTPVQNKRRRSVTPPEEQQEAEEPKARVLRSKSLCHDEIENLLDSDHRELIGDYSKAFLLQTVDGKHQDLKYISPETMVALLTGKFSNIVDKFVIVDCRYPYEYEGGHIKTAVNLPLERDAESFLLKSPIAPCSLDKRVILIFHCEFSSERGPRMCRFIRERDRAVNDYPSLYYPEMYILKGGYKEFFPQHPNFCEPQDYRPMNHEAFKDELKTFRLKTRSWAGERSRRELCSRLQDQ

[8] = system: MCF7; assay: Cell cycle arrest in human MCF7 cells assessed as accumulation at G2/M phase at 400 uM after 24 hrs by propidium iodide staining-based flow cytometry (reference value: 9.4 +/- 0.04%); assay type: functional
[9] = system: MCF7; assay: Cell cycle arrest in human MCF7 cells assessed as accumulation at S phase at 400 uM after 24 hrs by propidium iodide staining-based flow cytometry (reference value: 9.35%); assay type: functional
[10] = target: T3, M-phase inducer phosphatase 2 (Homo sapiens); assay: Reversible inhibition of recombinant phosphatase activity of Cdc25B catalytic domain expressed in Escherichia coli BL21(DE3) assessed as residual activity of enzyme measured after 10 fold dilution at 100 uM preincubated for 20 mins
[11] = target: T3, M-phase inducer phosphatase 2 (Homo sapiens); assay: Inhibition of Cdc25B in human K562 cells assessed as increase in Cdk1 phosphorylation at 400 uM after 24 hrs by Western blot analysis; assay type: cell-based
Method in brief: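 K562 cells treated 24 h with inhibitor or DMSO vehicle, lysed, and Western blotted with anti-phospho-Cdk1 (Y15) antibody; total Cdk1 detected as loading control.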

[12] = system: MCF7; assay: Cell cycle arrest in human MCF7 cells assessed as accumulation at G1 phase at 400 uM after 24 hrs by propidium iodide staining-based flow cytometry (reference value: 81.3 +/- 0.01%); assay type: functional
[13] = system: MCF7; assay: Cell cycle arrest in human MCF7 cells assessed as accumulation at G1 phase at 400 uM after 48 hrs by propidium iodide staining-based flow cytometry (reference value: 64.5 +/- 0.02%); assay type: functional
[14] = system: K562; assay: Growth inhibition against human K562 cells expressing Cdc25A-C assessed as cell viability at 400 uM after 72 hrs by MTS assay; assay type: functional, cell-based; method in brief: as §1
[15] = target: T3, M-phase inducer phosphatase 2 (Homo sapiens); assay: Inhibition of recombinant phosphatase activity of Cdc25B catalytic domain expressed in Escherichia coli BL21(DE3) using OMFP as substrate at 100 uM after 15 mins by fluorimetric assay
[16] = target: T4, M-phase inducer phosphatase 2 (Homo sapiens, UniProt P30305); assay: Competitive inhibition of recombinant phosphatase activity of Cdc25B catalytic domain expressed in Escherichia coli BL21(DE3) using OMFP as substrate by Lineweaver-Burk plot analysis
T4 sequence (P30305 whole entry): T3 sequence (whole entry)

[17] = target: T5, M-phase inducer phosphatase 1 (Homo sapiens, UniProt P30304); assay: Inhibition of recombinant phosphatase activity of Cdc25A catalytic domain expressed in Escherichia coli BL21(DE3) using OMFP as substrate by spectrofluorimetric analysis
T5 sequence (P30304 whole entry): T2 sequence (whole entry)
Method in brief: (§3)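 Purified recombinant Cdc25A catalytic domain; phosphatase activity measured as OMFP hydrolysis versus inhibitor concentration to derive IC50, with Ki calculated from kinetic measurements. Results are averages ± SD of three determinations.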

[18] = target: T4, M-phase inducer phosphatase 2; assay: as §2
[19] = target: T5, M-phase inducer phosphatase 1; assay: Inhibition of recombinant phosphatase activity of Cdc25A catalytic domain expressed in Escherichia coli BL21(DE3) using OMFP as substrate by Lineweaver-Burk plot analysis; method in brief: as §3

| inhibition [2] | inhibition [3] | inhibition [7] | inhibition [10] | inhibition [11] | inhibition [15] | Ki [16] | IC50 [17] | IC50 [18] | Ki [19] | SMILES | growth inhibition (GI) [1] | growth inhibition (GI) [4] | Activity [5] | Activity [6] | Activity [8] | Activity [9] | Activity [12] | Activity [13] | growth inhibition (GI) [14] |
| --- | --- | --- | --- | --- | --- | --- | --- | --- | --- | --- | --- | --- | --- | --- | --- | --- | --- | --- | --- |
| 55% | 46% | Dose-dependent effect | Active | Active | 41% | – | – | – | – | COc1ccc(Cc2ccc3nc(O)cc(C)c3c2)cc1S(=O)(=O)O | Active | Active | 3.3% | 3.2% | 5.6% | 3.3% | 91.1% | 93.5% | Active |
| 35% | 41% | Dose-dependent effect | – | Active | 53% | 159 µM | 110 µM | 173 µM | 139 µM | O=S(=O)(O)c1ccc(-c2nnc(-c3ccccn3)nc2-c2ccc(S(=O)(=O)O)o2)o1 | Active | Active | 2.9% | 1.8% | 10% | 11.3% | 78.7% | 95.4% | Active |

Reference: ChEMBL document CHEMBL2057126, “Discovery of new inhibitors of Cdc25B dual specificity phosphatases by structure-based virtual screening” (J Med Chem, 2012)
